Measured values as given in ChEMBL document CHEMBL4689842, “EUbOPEN Chemogenomics Library wave 1” (2021).
Where “and” joins values, the source holds several entries; their conditions need not be identical. Equal entries are not always repeated.

System: HEK-293T
Assay: Multiplex assay against HEK293T;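 on Population Tubulin-Different-Phenotype (%): share of the cells with healthy nuclei that show this phenotype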
Format: toxicity, cell-based
Conditions: human
Outline: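 Imaging took place on a CQ1 microscope at 37°C and 5% CO2 once compound had been added to live cells stained at seeding with Hoechst33342, BioTracker Green Microtubule Cytoskeleton Dye, MitoTracker Red and Annexin V Alexa Fluor 680. CellPathfinder machine-learning gating classed cells as Hoechst high-intensity objects or normal cells, classed normal cells as having healthy, pyknosed or fragmented nuclei, and classed pyknosed cells as mitotic or apoptotic. Tubulin, mitochondrial-mass and membrane-permeability phenotypes are per cents of the healthy-nucleus cells.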

[1] = 12 h, 1 µM, compound concentration 1 uM, replicate 1
[2] = 12 h, 1 µM, compound concentration 1 uM, replicate 2
[3] = 12 h, 10 µM, compound concentration 10 uM, replicate 1
[4] = 12 h, 10 µM, compound concentration 10 uM, replicate 2
[5] = 24 h, 1 µM, compound concentration 1 uM, replicate 1
[6] = 24 h, 1 µM, compound concentration 1 uM, replicate 2
[7] = 24 h, 10 µM, compound concentration 10 uM, replicate 1
[8] = 24 h, 10 µM, compound concentration 10 uM, replicate 2
[9] = 48 h, 1 µM, compound concentration 1 uM, replicate 1
[10] = 48 h, 1 µM, compound concentration 1 uM, replicate 2
[11] = 48 h, 10 µM, compound concentration 10 uM, replicate 1
[12] = 48 h, 10 µM, compound concentration 10 uM, replicate 2

Compound: CN(C)C(=O)/C(C#N)=C/c1ccc(-c2nc3cnc4[nH]ccc4c3n2C2CCCCC2)o1
- Population Apoptotic (%) [1]: 48%
- Population Fragmented Nuclei (%) [1]: 9%
- Population Healthy Nuclei (%) [1]: 42%
- Population Hoechst High Intensity Objects (%) [1]: 12%
- Population Membrane Permeable-Phenotype (%) [1]: 2%
- Population Mitochondria Different-Phenotype (%) [1]: 68%
- Population Mitotic Cells (%) [1]: 51%
- Population Normal (%) [1]: 87%
- Population Pyknosed Nuclei (%) [1]: 48%
- Population Tubulin-Different-Phenotype (%) [1]: 44%
- Total Cell Count [1]: 283
- Population Apoptotic (%) [2]: 21%
- Population Fragmented Nuclei (%) [2]: 6%
- Population Healthy Nuclei (%) [2]: 46%
- Population Hoechst High Intensity Objects (%) [2]: 5%
- Population Membrane Permeable-Phenotype (%) [2]: 5%
- Population Mitochondria Different-Phenotype (%) [2]: 36%
- Population Mitotic Cells (%) [2]: 78%
- Population Normal (%) [2]: 94%
- Population Pyknosed Nuclei (%) [2]: 46%
- Population Tubulin-Different-Phenotype (%) [2]: 37%
- Total Cell Count [2]: 175
- Population Apoptotic (%) [3]: 41%
- Population Fragmented Nuclei (%) [3]: 24%
- Population Healthy Nuclei (%) [3]: 39%
- Population Hoechst High Intensity Objects (%) [3]: 37%
- Population Membrane Permeable-Phenotype (%) [3]: 17%
- Population Mitochondria Different-Phenotype (%) [3]: 63%
- Population Mitotic Cells (%) [3]: 58%
- Population Normal (%) [3]: 62%
- Population Pyknosed Nuclei (%) [3]: 36%
- Population Tubulin-Different-Phenotype (%) [3]: 60%
- Total Cell Count [3]: 451
- Population Apoptotic (%) [4]: 32%
- Population Fragmented Nuclei (%) [4]: 17%
- Population Healthy Nuclei (%) [4]: 43%
- Population Hoechst High Intensity Objects (%) [4]: 25%
- Population Membrane Permeable-Phenotype (%) [4]: 15%
- Population Mitochondria Different-Phenotype (%) [4]: 50%
- Population Mitotic Cells (%) [4]: 67%
- Population Normal (%) [4]: 74%
- Population Pyknosed Nuclei (%) [4]: 39%
- Population Tubulin-Different-Phenotype (%) [4]: 79%
- Total Cell Count [4]: 219
- Population Apoptotic (%) [5]: 46%
- Population Fragmented Nuclei (%) [5]: 10%
- Population Healthy Nuclei (%) [5]: 45%
- Population Hoechst High Intensity Objects (%) [5]: 14%
- Population Membrane Permeable-Phenotype (%) [5]: 2%
- Population Mitochondria Different-Phenotype (%) [5]: 60%
- Population Mitotic Cells (%) [5]: 53%
- Population Normal (%) [5]: 85%
- Population Pyknosed Nuclei (%) [5]: 44%
- Population Tubulin-Different-Phenotype (%) [5]: 40%
- Total Cell Count [5]: 316
- Population Apoptotic (%) [6]: 21%
- Population Fragmented Nuclei (%) [6]: 8%
- Population Healthy Nuclei (%) [6]: 68%
- Population Hoechst High Intensity Objects (%) [6]: 2%
- Population Membrane Permeable-Phenotype (%) [6]: 10%
- Population Mitochondria Different-Phenotype (%) [6]: 23%
- Population Mitotic Cells (%) [6]: 78%
- Population Normal (%) [6]: 97%
- Population Pyknosed Nuclei (%) [6]: 22%
- Population Tubulin-Different-Phenotype (%) [6]: 34%
- Total Cell Count [6]: 239
- Population Apoptotic (%) [7]: 44%
- Population Fragmented Nuclei (%) [7]: 25%
- Population Healthy Nuclei (%) [7]: 39%
- Population Hoechst High Intensity Objects (%) [7]: 41%
- Population Membrane Permeable-Phenotype (%) [7]: 9%
- Population Mitochondria Different-Phenotype (%) [7]: 61%
- Population Mitotic Cells (%) [7]: 55%
- Population Normal (%) [7]: 58%
- Population Pyknosed Nuclei (%) [7]: 35%
- Population Tubulin-Different-Phenotype (%) [7]: 57%
- Total Cell Count [7]: 448
- Population Apoptotic (%) [8]: 34%
- Population Fragmented Nuclei (%) [8]: 22%
- Population Healthy Nuclei (%) [8]: 56%
- Population Hoechst High Intensity Objects (%) [8]: 30%
- Population Membrane Permeable-Phenotype (%) [8]: 7%
- Population Mitochondria Different-Phenotype (%) [8]: 49%
- Population Mitotic Cells (%) [8]: 65%
- Population Normal (%) [8]: 69%
- Population Pyknosed Nuclei (%) [8]: 21%
- Population Tubulin-Different-Phenotype (%) [8]: 72%
- Total Cell Count [8]: 280
- Population Apoptotic (%) [9]: 45%
- Population Fragmented Nuclei (%) [9]: 13%
- Population Healthy Nuclei (%) [9]: 49%
- Population Hoechst High Intensity Objects (%) [9]: 13%
- Population Membrane Permeable-Phenotype (%) [9]: 2%
- Population Mitochondria Different-Phenotype (%) [9]: 21%
- Population Mitotic Cells (%) [9]: 54%
- Population Normal (%) [9]: 86%
- Population Pyknosed Nuclei (%) [9]: 37%
- Population Tubulin-Different-Phenotype (%) [9]: 30%
- Total Cell Count [9]: 381
- Population Apoptotic (%) [10]: 15%
- Population Fragmented Nuclei (%) [10]: 9%
- Population Healthy Nuclei (%) [10]: 80%
- Population Hoechst High Intensity Objects (%) [10]: 3%
- Population Membrane Permeable-Phenotype (%) [10]: 8%
- Population Mitochondria Different-Phenotype (%) [10]: 5%
- Population Mitotic Cells (%) [10]: 84%
- Population Normal (%) [10]: 96%
- Population Pyknosed Nuclei (%) [10]: 10%
- Population Tubulin-Different-Phenotype (%) [10]: 21%
- Total Cell Count [10]: 389
- Population Apoptotic (%) [11]: 46%
- Population Fragmented Nuclei (%) [11]: 26%
- Population Healthy Nuclei (%) [11]: 46%
- Population Hoechst High Intensity Objects (%) [11]: 34%
- Population Membrane Permeable-Phenotype (%) [11]: 13%
- Population Mitochondria Different-Phenotype (%) [11]: 29%
- Population Mitotic Cells (%) [11]: 53%
- Population Normal (%) [11]: 65%
- Population Pyknosed Nuclei (%) [11]: 27%
- Population Tubulin-Different-Phenotype (%) [11]: 40%
- Total Cell Count [11]: 490
- Population Apoptotic (%) [12]: 35%
- Population Fragmented Nuclei (%) [12]: 18%
- Population Healthy Nuclei (%) [12]: 67%
- Population Hoechst High Intensity Objects (%) [12]: 21%
- Population Membrane Permeable-Phenotype (%) [12]: 10%
- Population Mitochondria Different-Phenotype (%) [12]: 17%
- Population Mitotic Cells (%) [12]: 64%
- Population Normal (%) [12]: 78%
- Population Pyknosed Nuclei (%) [12]: 13%
- Population Tubulin-Different-Phenotype (%) [12]: 49%
- Total Cell Count [12]: 338

Compound: Cn1c(-c2csc(C3CCN(CC4=NC5N=CC=CC5N4)CC3)n2)nc2ccccc21 (configuration not stated) [BAY-070]
- Population Apoptotic (%) [3]: 19% and 14%
- Population Fragmented Nuclei (%) [3]: 25% and 9%
- Population Healthy Nuclei (%) [3]: 48% and 56%
- Population Hoechst High Intensity Objects (%) [3]: 16% and 14%
- Population Membrane Permeable-Phenotype (%) [3]: 5% and 3%
- Population Mitochondria Different-Phenotype (%) [3]: 5% and 8%
- Population Mitotic Cells (%) [3]: 80% and 85%
- Population Normal (%) [3]: 83% and 85%
- Population Pyknosed Nuclei (%) [3]: 26% and 33%
- Population Tubulin-Different-Phenotype (%) [3]: 7% and 10%
- Total Cell Count [3]: 591 and 756
- Population Apoptotic (%) [4]: 15% and 10%
- Population Fragmented Nuclei (%) [4]: 3% and 6%
- Population Healthy Nuclei (%) [4]: 82% and 88%
- Population Hoechst High Intensity Objects (%) [4]: 5% and 2%
- Population Membrane Permeable-Phenotype (%) [4]: 1%
- Population Mitochondria Different-Phenotype (%) [4]: 21%
- Population Mitotic Cells (%) [4]: 84% and 89%
- Population Normal (%) [4]: 94% and 97%
- Population Tubulin-Different-Phenotype (%) [4]: 14% and 5%
- Total Cell Count [4]: 1063 and 1470
- Population Apoptotic (%) [7]: 15% and 24%
- Population Fragmented Nuclei (%) [7]: 10% and 21%
- Population Healthy Nuclei (%) [7]: 63% and 62%
- Population Hoechst High Intensity Objects (%) [7]: 9% and 10%
- Population Membrane Permeable-Phenotype (%) [7]: 6%
- Population Mitochondria Different-Phenotype (%) [7]: 7% and 4%
- Population Mitotic Cells (%) [7]: 84% and 75%
- Population Normal (%) [7]: 90% and 89%
- Population Pyknosed Nuclei (%) [7]: 25% and 16%
- Total Cell Count [7]: 694 and 578
- Population Apoptotic (%) [8]: 9% and 17%
- Population Fragmented Nuclei (%) [8]: 14% and 5%
- Population Healthy Nuclei (%) [8]: 83% and 87%
- Population Hoechst High Intensity Objects (%) [8]: 2% and 5%
- Population Membrane Permeable-Phenotype (%) [8]: 5%
- Population Mitochondria Different-Phenotype (%) [8]: 1% and 11%
- Population Mitotic Cells (%) [8]: 90% and 82%
- Population Normal (%) [8]: 97% and 94%
- Total Cell Count [8]: 2202 and 1248
